Bioassay records (PubChem BioAssay)
GAA850 FXN act = activators of GAA850 frataxin (FXN) promoter | HEK293 lucGAA850 FXN promoter luciferase reporter, 24 h; percent of 10 µM SAHA response | activation, % at 6 µM | 360,000 tested, 0.56% active | AID 540364;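 active = activation above the average of all compounds screened plus 3 SD, cutoff fixed separately per campaign, cut at about 7.5% in these data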;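 also: 0% = DMSO wells and 100% = 10 µM SAHA wells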
proCasp7 act = counter-screen: procaspase-7 (human) activation | AID 463210 | recombinant procaspase-7, Ac-DEVD-pNA absorbance 405 nm; D23A/D198A/D206A triple mutant, cannot self-cleave; scale: DMSO 0, 5 µM enzyme 100 | activation, % at 8.5 µM | P55210 | 330,000 tested, 0.093% active;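 active = percent activation above the screen-wide mean plus 3 SD, cut at about 25% in these data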
Target sequence (P55210 whole entry D23A/D198A/D206A): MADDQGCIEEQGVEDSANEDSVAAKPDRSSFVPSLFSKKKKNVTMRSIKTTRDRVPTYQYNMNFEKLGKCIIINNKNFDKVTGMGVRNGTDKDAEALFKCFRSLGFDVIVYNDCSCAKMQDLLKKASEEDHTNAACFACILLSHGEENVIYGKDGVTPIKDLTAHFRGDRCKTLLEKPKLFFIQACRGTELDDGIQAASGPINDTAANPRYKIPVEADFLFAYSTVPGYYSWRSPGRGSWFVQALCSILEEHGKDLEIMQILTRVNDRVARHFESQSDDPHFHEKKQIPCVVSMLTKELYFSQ
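Assay system – Uncleavable procaspase-7 mutant enzyme · Quantity – 2 µM procaspase-7 mutant as dispensed · Times – 1 h preincubation, 2 h reaction · Dosing – single nominal 8.5 µM compound dose, 0.8% DMSO final · Buffer or medium – Zinc-free 50 mM HEPES buffer, pH 7.4, with NaCl and Triton X-100 · Detection – Epi-absorbance of released pNA at 405 nm, two timepoints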
proCasp3 act = procaspase-3 (human) activation. recombinant procaspase-3 D3A, Ac-DEVD-pNA absorbance 405 nm. activation, % at 8.5 µM. 330,000 tested, 0.11% active. AID 463141;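 active = activation above the mean of all tested compounds plus 3 SD, cut at about 21% in these data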;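 also: 0% = DMSO alone and 100% = DMSO wells spiked with extra 5 µM PC-3 D3A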
Target sequence (P42574 whole entry D9A/D28A/D175A): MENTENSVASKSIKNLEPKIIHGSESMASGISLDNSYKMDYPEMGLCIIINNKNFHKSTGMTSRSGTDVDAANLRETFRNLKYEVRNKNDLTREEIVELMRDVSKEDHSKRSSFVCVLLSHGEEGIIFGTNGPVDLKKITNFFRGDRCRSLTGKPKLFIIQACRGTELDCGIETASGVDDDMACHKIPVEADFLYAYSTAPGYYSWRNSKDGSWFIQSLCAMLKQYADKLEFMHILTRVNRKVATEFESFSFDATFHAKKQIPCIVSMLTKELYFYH
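Assay system – Procaspase-3 D3A mutant, all three cleavage aspartates alanine · Controls – DMSO-only low control, 5 µM PC-3 D3A high control · Schedule – 1 h compound preincubation, 2 h substrate hydrolysis at 25 °C · Signal – 405 nm absorbance of p-nitroaniline, reads at 0 and 120 min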
GAA30 FXN cntr = counter-screen for GAA850 frataxin promoter activators: GAA30 promoter activation. shares compounds with GAA850 FXN act. HEK293 lucGAA30 FXN promoter luciferase, 24 h; DMSO = 0%, 5 µM ipriflavone = 100%. activation, % at 6 µM. 1,900 tested, 66% active;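 active = mean activation above the mean of solvent-only control wells plus 3 SD, cut at about 22% in these data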;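 also: counterscreen of GAA850 promoter hits where activity marks nonselective or luminescence artifacts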
FXN GAA850 conf = confirmation of GAA850 frataxin (FXN) promoter activators; activation, % at 6 µM; shares compounds with GAA850 FXN act; HEK293 lucGAA850 FXN promoter luciferase reporter, 24 h; 100% = activation by SAHA; 1,900 tested, 86% active;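 active = mean activation above a set limit taken from the primary screen, cut at about 8% in these data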;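 also: 0% = DMSO wells and 100% = 10 µM SAHA wells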
Starred values were filed as active, the others as inactive; . = no result given. Sampled rows, rich in hits. Any-hit rate of the full collection: about 0.7%.

SMILES	GAA850 FXN act	proCasp7 act	proCasp3 act	GAA30 FXN cntr	FXN GAA850 conf
COc1ccc(OC)c(-c2cc(C(=O)Nc3c(C)nn(Cc4ccccc4)c3C)no2)c1	7.8*	-3.3	6.8	8.0	12.5*
O=C(CSc1ccc2ccccc2c1)NCCc1ccc(O)c(O)c1	12.9*	-41.0	-31.6	43.3*	12.9*
CC1=CC2=C(C=O)C(=O)C(C)(O)C(O)C2=CO1 (stereo unspecified)	1.1	.	.	.	.
O=C(N/N=C/C=C\c1ccccc1)c1cnccn1	0.4	-2.1	0.6	.	.
CC(=O)NCC1CCCN(Cc2cn(-c3ccccc3)nc2-c2ccc3c(c2)OCO3)C1 (stereo unspecified)	0.2	-2.1	5.6	.	.
NC(=S)Nc1nccc(-c2cccs2)n1	8.3*	-12.0	4.0	94.2*	37.1*
O=C(Cn1cnc2ccccc2c1=O)NCCCN1CCCC1=O	-0.1	6.1	-0.9	.	.
COc1cccc(CN(C)C(=O)c2cccc(OCc3ccccc3)c2)c1	-1.2	-0.9	-8.6	.	.
Cc1cccc(-n2cc(-c3ccccc3)c3c(=O)[nH]cnc32)c1	8.9*	-0.5	-0.2	22.8*	11.1*
COc1ccc(C2=NN(c3ccc(C=O)cc3)C(c3ccccc3)C2)cc1 (stereo unspecified)	.	-51.1	-51.7	.	.
CS(=O)(=O)c1ccc(C(=O)OCC(=O)N2CCN(CCC3CCCCC3)CC2)cc1[N+](=O)[O-]	7.1	.	.	.	.
O=C(COc1ccc(Cl)cc1Cl)NC(=O)NC1CCCC1	5.3	.	.	.	.
CS(=O)(=O)c1ccc(C(=O)OCc2nnc(-c3ccccc3)o2)cc1[N+](=O)[O-]	8.5*	.	.	-16.8	70.3*
Cc1noc(C)c1S(=O)(=O)Nc1ccc2c(c1)C(=O)N([C@@H](C)CO)C[C@H](C)[C@@H](CN(C)Cc1ccc(C(F)(F)F)cc1)OCCCC[C@H](C)O2	-3.2	.	.	.	.
Cc1ccc(C(=O)OCC(=O)NC2CCCCC2)s1	-0.8	-1.9	5.0	.	.
CN(C)S(=O)(=O)c1ccc(C(=O)NCCN2C(=O)S/C(=C\c3cccnc3)C2=O)cc1	0.2	-8.1	1.1	.	.
CC(C)(C)n1nnnc1C(c1ccc(F)cc1)N(Cc1ccc(F)cc1)Cc1ccco1 (stereo unspecified)	15.1*	0.1	0.4	16.9	15.4*
CCN1CCN(C(=O)c2oc(=O)c3ccccc3c2-c2ccc(C)cc2)CC1	15.5*	16.3	0.9	7.3	3.3
O=C(COc1ccc2c(-c3ccccc3)cc(=O)oc2c1)NCC(O)c1ccccc1 (stereo unspecified)	0.3	-14.8	-0.8	.	.
Cc1cc(C)n(-c2ccc(C(=O)N3CCN(S(=O)(=O)c4ccc(OC(F)(F)F)cc4)CC3)cc2)n1	-0.9	.	.	.	.
CC(OC(=O)Cc1n[nH]c(=O)c2ccccc12)C(=O)Nc1ccc(F)cc1Cl (stereo unspecified)	1.9	7.1	6.2	.	.
Cc1cc(C)nc(NS(=O)(=O)c2ccc(NC(=O)c3snnc3C)cc2)n1	0.0	-0.2	6.9	.	.
CN(C(=O)c1cccc(NC(=O)Cc2cccc(NC(=O)C3CCN(C(=O)C4CCCC4)CC3)c2)c1)C1CC1	-1.0	.	.	.	.
Cc1cccc2cc(CN(C(=O)c3cnccn3)C3CCCCC3)c(Cl)nc12	7.6*	1.2	5.2	11.5	5.0
CS(=O)(=O)c1ccc(C(=O)OCC(=O)N2CCOCC2)cc1[N+](=O)[O-]	9.7*	.	.	82.8*	38.6*
SMILES	GAA850 FXN act	proCasp7 act	proCasp3 act	GAA30 FXN cntr	FXN GAA850 conf
CC(=O)c1ccc(NC(=S)N(C)C2CCN(C)CC2)cc1	14.4*	-4.8	-8.8	22.1*	6.9
COc1ccc(CNC(=S)N/N=C/c2ccncc2)cc1	-1.0	8.2	-5.7	.	.
O=C(/C=C/c1ccc([N+](=O)[O-])cc1)c1ccccc(=O)c1O	9.5*	.	.	-101.1	-26.4
CCc1ccccc1N(CC(=O)Nc1cccnc1)S(=O)(=O)c1ccccc1	0.7	-0.2	-1.1	.	.
O=C(c1ccc(-c2cc(Cl)ccc2Cl)o1)N1CCOCC1	6.3	7.0	4.9	.	.
O=C(CNC(=O)c1ccc(Cl)cc1Cl)OCN1C(=O)c2ccccc2C1=O	1.9	-0.4	3.7	.	.
COC(=O)c1ccc(-n2nnnc2SCC(=O)Nc2ccccc2F)cc1	1.6	3.1	-2.6	.	.
COc1cc2c(cc1OC)-c1cc(N3CCCCCC3)nc(=O)n1CC2	12.7*	7.9	-6.3	30.9*	16.4*
COc1ccc(N=c2oc3cc(O)ccc3cc2C(=O)NCC2CCCO2)cc1 (stereo unspecified)	-2.5	-10.1	-7.8	.	.
O=C(Oc1ccccc1)N1CCN(C(=O)c2ccco2)CC1	3.9	.	.	.	.
O=C(Nc1nc2ccccc2[nH]1)C1CCCC1	10.1*	14.2	-0.6	85.8*	26.4*
COc1ccc(C2CC(c3cccs3)=NN2c2ccc(C=O)cc2)cc1 (stereo unspecified)	.	-38.0	-60.6	.	.
COc1ccccc1NC(=O)c1cc2c(=O)n(C)c3ccccc3c2n1C	-2.8	5.2	-2.1	.	.
CCc1nc2sc(C#N)c(N)c2c2c1CCCC2	10.4*	-3.0	-6.1	14.2	14.2*
CC(C)=CC(=O)NCCc1ccccc1	15.0*	9.0	0.4	74.8*	20.5*
COC(=O)c1c(NC(=O)Cc2cccs2)sc(C(=O)N2CCCCC2)c1C	9.2*	4.9	-3.2	8.0	9.3*
O=C(Nc1cc2c(cc1Cl)OCCCO2)c1ccccc1	8.8*	-4.0	6.5	107.0*	41.2*
O=C1C=CC(=C(c2ccc(O)cc2)c2ccc(O)cc2)C=C1	8.6*	14.3	9.3	28.7*	36.8*
COc1ccc2sc(-c3ccc(S(C)(=O)=O)cc3)c(-c3ccc(SC)cc3)c2c1	-0.4	12.0	10.8	.	.
CC(=O)c1cccc(NS(=O)(=O)c2ccc(N/C=C/C(=O)c3ccc(F)cc3)cc2)c1	0.0	2.2	-0.2	.	.
Nc1ccccc1Nc1cccc(C(F)(F)F)c1	8.7*	-16.3	3.6	-0.7	9.6*
CC(C)N(Cc1ccccc1)C(=O)CN1C(=O)COc2ccc(S(=O)(=O)N3CCCCCC3)cc21	3.2	5.0	-0.3	.	.
Cc1nn(CC(=O)OCC(=O)c2ccc(OC(F)F)cc2)c(C)c1[N+](=O)[O-]	0.7	-2.7	5.3	.	.
COc1cc2c(cc1OC)-c1cc(N3CCCc4ccccc43)nc(=O)n1CC2	10.4*	-0.7	-12.8	21.7	15.6*
CCOC(=O)Cc1csc(NC(=O)NC2(C(F)(F)F)Oc3cc(Cl)c(Cl)cc3O2)n1	6.9	-1.6	-3.4	.	.
CCCCn1c(N)c(N(CC(C)C)C(=O)c2ccc(OC)c(S(=O)(=O)N3CCOCC3)c2)c(=O)[nH]c1=O	0.5	.	.	.	.
N#CCSc1ccc(-c2nc3ccccc3[nH]2)cn1	7.8*	2.3	4.6	85.3*	27.0*
CC(/C=N/NC(=O)c1n[nH]c2c1CCC2)=C\c1ccccc1	5.3	-1.1	-3.7	.	.
CCN(CCNCC(O)COc1ccccc1C(C)C)c1cccc(C)c1 (stereo unspecified)	-1.9	-10.1	-3.6	.	.
